# Measured values: publication PMC3367204 (Nucleic Acids Research, 2012)
# Read-outs that look alike come from different tables or passages of the source.
# Key:
# E. coli mutant U754A = test: Sensitivity to telithromycin of E. coli cells; format: cell-based; details: Escherichia coli, MUTANTU754A, read-out: IC50 (growth inhibition)
# Summary of the method: (§1)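 Preculture at OD560 0.700 is diluted into LB and grown at 37°C with or without test compound, until the untreated culture reaches OD560 0.700. IC50 is the concentration that lowers OD to halfway between 0.700 and the bottom plateau of the dose curve. Means of three independent experiments.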
# [1] = tested on: 23S rRNA of complex C prepared from E. coli ribosomes; test: Footprinting; format: binding, Escherichia coli
# Summary of the method: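 Complex C (10 pmol; 100 nM) is incubated at 25°C in buffer B (50 mM HEPES/KOH pH 7.2, 4.5 mM Mg acetate, 150 mM NH4Cl, 5 mM DTT), optionally with 100 µM spermine. […] Probing uses DMS, kethoxal or CMCT, with 23S rRNA read by primer extension on 6% polyacrylamide/7 M urea gels. Band intensity is normalized to the no-compound control; means of three runs.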
# wild-type E. coli cells = test: Sensitivity to telithromycin of E. coli cells; format: cell-based; details: Escherichia coli, read-out: IC50 (growth inhibition)
# Summary of the method: as §1
# [2] = target: complex C containing ribosomes with mutated 23S rRNA U754A (Escherichia coli, UniProt P60723+P61175); test: Kinetics of telithromycin binding to complex C by competition with tylosin; details: for Kd: U754A, 4.5 mM Mg^2+, 150 mM NH4^+
# [3] = target: complex C containing ribosomes mutated in ribosomal protein L22: Δ82–84 (Escherichia coli, UniProt P60723+P61175, DEL82-84); test: as above; details: for Kd: L22: Δ82–84, 4.5 mM Mg^2+, 150 mM NH4^+
# [4] = target: T1, complex C prepared from E. coli ribosomes (PTase activity) (Escherichia coli, UniProt P60723+P61175); test: Puromycin reaction; format: biochemical; details: 2 μΜ telithromycin, 200 μΜ puromycin, buffer A, 25°C
# Summary of the method: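 Complex C from E. coli ribosomes reacts with 200 µM puromycin at 25°C in buffer A (100 mM Tris/HCl pH 7.2, 4.5 mM Mg acetate, 150 mM NH4Cl), alone or with 2 µM test compound or 2 µM tylosin. AcPhe-puromycin formation is followed over time. Means of three independent experiments.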
# E. coli mutant U2609C = test: Sensitivity to telithromycin of E. coli cells; format: cell-based; details: Escherichia coli, MUTANTU2609C, read-out: IC50 (growth inhibition)
# Summary of the method: as §1
# [5] = tested on: E. coli mutant L4: Lys63Glu; test: Sensitivity to telithromycin of E. coli cells; format: cell-based; details: Escherichia coli, read-out: IC50 (growth inhibition)
# Summary of the method: as §1
# [6] = tested on: E. coli mutant L22: Δ82–84; test: Sensitivity to telithromycin of E. coli cells; format: cell-based; details: Escherichia coli, read-out: IC50 (growth inhibition)
# Summary of the method: as §1
# [7] = target: complex C (poly(U)-programmed E. coli ribosomes), wild-type (Escherichia coli, UniProt P60723+P61175); format: binding; details: for Kd: Wild-type; for Kd / koff: 4.5 mM Mg^2+, 150 mM NH4^+; for koff: read-out: koff,T, Wild-type
# [8] = target: complex C containing ribosomes mutated in ribosomal protein L4: Lys63Glu (Escherichia coli, UniProt P60723+P61175, K63E); test: Kinetics of telithromycin binding to complex C by competition with tylosin; details: for Kd: L4: Lys63Glu, 4.5 mM Mg^2+, 150 mM NH4^+
# [9] = tested on: complex C containing ribosomes with mutated 23S rRNA U2609C; test: as above; design: species or system Escherichia coli
# [10] = target: T1, complex C prepared from E. coli ribosomes (PTase activity); details: 4.5 mM Mg^2+ and 150 mM NH4^+; cited from earlier work
# [11] = C*T (final site), 4.5 mM Mg^2+ 150 mM NH4^+
# [12] = C*T (final site), 4.5 mM Mg^2+ 150 mM NH4^+ 100 μΜ spermine
# [13] = CT (initial site, 5 s), 4.5 mM Mg^2+ 150 mM NH4^+
# [14] = CT (initial site, 5 s), 4.5 mM Mg^2+ 150 mM NH4^+ 100 μΜ spermine
compound,measurement,setting,value
CC[C@H]1OC(=O)[C@H](C)C(=O)[C@H](C)[C@@H](O[C@@H]2O[C@H](C)C[C@H](N(C)C)[C@H]2O)[C@](C)(OC)C[C@@H](C)C(=O)[C@H](C)[C@H]2N(CCCCn3cnc(-c4cccnc4)c3)C(=O)O[C@]12C [telithromycin],IC50,E. coli mutant U754A,14.8 ± 2.5 µg/mL
same,Relative reactivity of 23S rRNA residue A752 (ratio to complex C),[1]; [11],"0.30 ± 0.02 ^*^, **"
same,Relative reactivity of 23S rRNA residue A789 (ratio to complex C),[1]; [11],0.89 ± 0.08
same,Relative reactivity of 23S rRNA residue A2058 (ratio to complex C),[1]; [11],0.25 ± 0.03 ^*
same,Relative reactivity of 23S rRNA residue A2059 (ratio to complex C),[1]; [11],0.42 ± 0.03 ^*
same,Relative reactivity of 23S rRNA residue A2062 (ratio to complex C),[1]; [11],1.28 ± 0.15 ^*
same,Relative reactivity of 23S rRNA residue C2611 (ratio to complex C),[1]; [11],0.60 ± 0.08 ^*
same,Relative reactivity of 23S rRNA residue G2505 (ratio to complex C),[1]; [11],0.78 ± 0.11 ^*
same,Relative reactivity of 23S rRNA residue U790 (ratio to complex C),[1]; [11],"0.85 ± 0.08 ^*^, **"
same,Relative reactivity of 23S rRNA residue U2609 (ratio to complex C),[1]; [11],"0.72 ± 0.04 ^*^, **"
same,Relative reactivity of 23S rRNA residue A752 (ratio to complex C),[1]; [12],0.87 ± 0.07 ^*
same,Relative reactivity of 23S rRNA residue A789 (ratio to complex C),[1]; [12],0.93 ± 0.08
same,Relative reactivity of 23S rRNA residue A2058 (ratio to complex C),[1]; [12],"0.38 ± 0.02 ^*^, **"
same,Relative reactivity of 23S rRNA residue A2059 (ratio to complex C),[1]; [12],"0.57 ± 0.03 ^*^, **"
same,Relative reactivity of 23S rRNA residue A2062 (ratio to complex C),[1]; [12],1.15 ± 0.14
same,Relative reactivity of 23S rRNA residue C2611 (ratio to complex C),[1]; [12],0.97 ± 0.05
same,Relative reactivity of 23S rRNA residue G2505 (ratio to complex C),[1]; [12],0.85 ± 0.06 ^*
same,Relative reactivity of 23S rRNA residue U790 (ratio to complex C),[1]; [12],0.93 ± 0.08**
same,Relative reactivity of 23S rRNA residue U2609 (ratio to complex C),[1]; [12],0.90 ± 0.08
same,Relative reactivity of 23S rRNA residue A752 (ratio to complex C),[1]; [13],0.65 ± 0.05
same,Relative reactivity of 23S rRNA residue A789 (ratio to complex C),[1]; [13],0.78 ± 0.07
same,Relative reactivity of 23S rRNA residue A2058 (ratio to complex C),[1]; [13],0.20 ± 0.02
same,Relative reactivity of 23S rRNA residue A2059 (ratio to complex C),[1]; [13],0.38 ± 0.03
same,Relative reactivity of 23S rRNA residue A2062 (ratio to complex C),[1]; [13],1.33 ± 0.18
same,Relative reactivity of 23S rRNA residue C2611 (ratio to complex C),[1]; [13],0.60 ± 0.09
same,Relative reactivity of 23S rRNA residue G2505 (ratio to complex C),[1]; [13],0.65 ± 0.09
same,Relative reactivity of 23S rRNA residue U790 (ratio to complex C),[1]; [13],0.60 ± 0.07
same,Relative reactivity of 23S rRNA residue U2609 (ratio to complex C),[1]; [13],0.95 ± 0.07
same,Relative reactivity of 23S rRNA residue A752 (ratio to complex C),[1]; [14],0.75 ± 0.05
same,Relative reactivity of 23S rRNA residue A789 (ratio to complex C),[1]; [14],0.82 ± 0.08
same,Relative reactivity of 23S rRNA residue A2058 (ratio to complex C),[1]; [14],0.30 ± 0.01
same,Relative reactivity of 23S rRNA residue A2059 (ratio to complex C),[1]; [14],0.45 ± 0.05
same,Relative reactivity of 23S rRNA residue A2062 (ratio to complex C),[1]; [14],1.20 ± 0.14
same,Relative reactivity of 23S rRNA residue C2611 (ratio to complex C),[1]; [14],0.98 ± 0.05
same,Relative reactivity of 23S rRNA residue G2505 (ratio to complex C),[1]; [14],0.72 ± 0.07
same,Relative reactivity of 23S rRNA residue U790 (ratio to complex C),[1]; [14],0.70 ± 0.07
same,Relative reactivity of 23S rRNA residue U2609 (ratio to complex C),[1]; [14],0.97 ± 0.07
same,IC50,wild-type E. coli cells,4 ± 0.8 µg/mL
same,Kd,[2]; K*T,22.6 ± 3.22 nM
same,Kd,[2]; KT,604 ± 45 nM
same,"Effect of mutation on koff,T constant",[2]; U754A vs wild-type,doubling
same,Kd,[3]; K*T,210 ± 30.9 nM
same,Kd,[3]; KT,530 ± 42 nM
same,"Enhancement in dissociation rate constant koff,T by mutation",[3]; L22: Δ82–84 vs wild-type,about 4 fold
same,Increase in overall dissociation constant K*T by mutation,[3]; L22: Δ82–84 vs wild-type,25 fold
same,"Reduction in association rate constant kon,T by mutation",[3]; L22: Δ82–84 vs wild-type,10 fold
same,koff,"[3]; read-out: koff,T",0.0005 s⁻¹
same,Inhibition of AcPhe-puromycin synthesis,[4],fails to inhibit
same,IC50,E. coli mutant U2609C,41.6 ± 4.3 µg/mL
same,IC50,[5],12 ± 2.1 µg/mL
same,IC50,[6],50 ± 6.5 µg/mL
same,Reversal of inactivation of complex C by tylosin,"[7]; 4 μΜ tylosin, telithromycin >10 μΜ",entirely reversed
same,"Decrease of kon,T value by polyamines",[7]; 100 μΜ spermine or 50 μΜ spermine and 2 mM spermidine vs no polyamines,83%
same,Kd,"[7]; K*T, 50 μΜ spermine, 2 mM spermidine",75.7 ± 8.8 nM
same,Kd,"[7]; K*T, 100 μΜ spermine",91.4 ± 11.2 nM
same,Kd,"[7]; KT, 50 μΜ spermine, 2 mM spermidine",1714 ± 13 nM
same,Kd,"[7]; KT, 100 μΜ spermine",2500 ± 185 nM
same,Kd,"[7]; KT, initial low-affinity site",500 ± 44 nM
same,koff.T lower than the rate constant for drop off (Lovmar et al.),[7]; compared with drop off rate constant of ref 3,10 times
same,Increase of KT* value by polyamines,[7]; polyamine buffer vs no polyamines,10 fold
same,Decrease in the affinity of telithromycin for the initial site by spermine,[7]; presence of spermine,5 fold
same,koff,[7],0.000137 s⁻¹
same,koff,[7]; 100 μΜ spermine,4.83e-05 s⁻¹
same,Kd,[8]; K*T,12 ± 2.67 nM
same,Kd,[8]; KT,470 ± 48 nM
same,koff,"[8]; read-out: koff,T",0.000127 s⁻¹
same,Enhancement of overall constant Κ*T by mutation,[9]; U2609C vs wild-type,20 fold
same,"koff,T","[9]; U2609C, 4.5 mM Mg^2+, 150 mM NH4^+",0.0395 ± 0.0031 min^_1
same,Kd,"[9]; read-out: K*T, U2609C, 4.5 mM Mg^2+, 150 mM NH4^+",148 ± 18.9 nM
same,Kd,"[9]; read-out: KT, U2609C, 4.5 mM Mg^2+, 150 mM NH4^+",536 ± 43 nM
CC[C@H]1OC(=O)C[C@@H](O)[C@H](C)[C@@H](O[C@@H]2O[C@H](C)[C@@H](O[C@H]3C[C@@](C)(O)[C@@H](O)[C@H](C)O3)[C@H](N(C)C)[C@H]2O)[C@@H](CC=O)C[C@@H](C)C(=O)/C=C/C(C)=C/[C@@H]1CO[C@@H]1O[C@H](C)[C@@H](O)[C@@H](OC)[C@H]1OC [tylosin],Inhibition of AcPhe-puromycin synthesis,[10],inhibits
